These results are taken from ChEMBL document CHEMBL5120856, “New salicylic acid derivatives, double inhibitors of glycolate oxidase and lactate dehydrogenase, as effective agents decreasing oxalate production” (Eur J Med Chem, 2022).

Series [1] has as its target T1, 2-Hydroxyacid oxidase 1 (Homo sapiens) (UniProt Q9UJM8).
T1 sequence (whole entry): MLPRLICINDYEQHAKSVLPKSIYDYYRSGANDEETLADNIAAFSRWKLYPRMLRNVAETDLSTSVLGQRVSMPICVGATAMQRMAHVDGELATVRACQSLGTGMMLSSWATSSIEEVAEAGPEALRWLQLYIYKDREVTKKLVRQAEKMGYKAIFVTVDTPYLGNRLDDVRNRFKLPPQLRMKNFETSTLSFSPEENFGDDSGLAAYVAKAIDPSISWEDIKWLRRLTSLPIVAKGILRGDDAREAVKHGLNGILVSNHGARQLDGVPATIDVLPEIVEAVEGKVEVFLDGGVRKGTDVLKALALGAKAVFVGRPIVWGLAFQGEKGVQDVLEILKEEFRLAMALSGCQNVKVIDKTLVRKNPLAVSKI
As to the kind of experiment: Non-competitive mixed inhibition of N-terminal His-tagged human recombinant glycolate oxidase expressed in Escherichia coli BL21 (DE3) cells assessed as decrease in Vmax with increase in apparent Km using glycolate as substrate upto 60 microM.

Series [2] concerns Hepatocyte. Briefly: Inhibition of GO/LDHA in hyperoxaluric-primary hepatocyte isolated from Agxt1 knockdown PH1 C57BL/6 mouse assessed as relative oxalate output at 10 uM measured at 24 hrs in the presence of glycolate relative to control. Type of series: cell-based. Summed up:
(§1)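 Agxt1-/- mouse primary hepatocytes cultured with 5 mM glycolate, inhibitor at 10 μM; extracellular oxalate measured by colorimetric kit 24 and 48 h after inhibitor addition; relative oxalate = oxalate with inhibitor over oxalate without inhibitor; negative values mean below detection limit; mean of three/four replicates ± SD.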

The test system of series [3] is Hepatocyte. As to the kind of experiment: Inhibition of GO/LDHA in hyperoxaluric-primary hepatocyte isolated from Agxt1 knockdown PH1 C57BL/6 mouse assessed as relative oxalate output at 10 uM measured at 48 hrs in the presence of glycolate relative to control. The format is cell-based. Summed up: as §1
The subject of series [4] is Hepatocyte. Briefly: Inhibition of GO/LDHA in hyperoxaluric-primary hepatocyte isolated from Grhpr-knockdown PH2 C57BL/6 mouse assessed as relative oxalate output at 10 uM measured at 24 hrs in the presence of glycolate relative to control. Type of series: cell-based. The method, boiled down:
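Grhpr-/- mouse primary hepatocytes cultured with 10 mM glycolate, inhibitor at 10 μM; extracellular oxalate determined colorimetrically at 24 and 48 h post-treatment, expressed relative to untreated medium (RO); negative RO means below detection limit; three/four replicates, mean ± SD.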

The test system of series [5] is Hepatocyte. Briefly: Inhibition of GO/LDHA in hyperoxaluric-primary hepatocyte isolated from Hoga1-knockdown PH3 C57BL/6 mouse assessed as relative oxalate output at 10 uM measured at 24 hrs in the presence of hydroxyproline relative to control. Type of series: cell-based. Summed up: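 Hoga1-/- mouse primary hepatocytes challenged with 10 mM hydroxyproline, inhibitor 10 μM; extracellular oxalate measured by colorimetric kit 24 and 48 h after dosing, given as ratio to oxalate without inhibitor; negative values are below detection limit; mean of three/four replicates ± SD.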

Series [6] concerns Hepatocyte. Briefly: Cytotoxicity against hyperoxaluric-primary hepatocyte isolated from Grhpr-knockdown PH2 C57BL/6 mouse assessed as cell death at 10 uM by MTS assay. Type of series: toxicity, cell-based. As to conditions: hepatocytes, Grhpr-knockdown PH2 (primary hyperoxaluria type 2). The method, boiled down:
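Primary hepatocytes from Agxt1-/- (PH1, 5 mM glycolate), Grhpr-/- (PH2, 10 mM glycolate) or Hoga1-/- (PH3, 10 mM hydroxyproline) mice, incubated with inhibitor at 10 μM; viability followed through the oxalate assay by MTS tetrazolium method.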

Series [7] addresses T2, Prostaglandin G/H synthase 1 (Ovis aries, UniProt P05979).
T2 sequence (P05979 whole entry): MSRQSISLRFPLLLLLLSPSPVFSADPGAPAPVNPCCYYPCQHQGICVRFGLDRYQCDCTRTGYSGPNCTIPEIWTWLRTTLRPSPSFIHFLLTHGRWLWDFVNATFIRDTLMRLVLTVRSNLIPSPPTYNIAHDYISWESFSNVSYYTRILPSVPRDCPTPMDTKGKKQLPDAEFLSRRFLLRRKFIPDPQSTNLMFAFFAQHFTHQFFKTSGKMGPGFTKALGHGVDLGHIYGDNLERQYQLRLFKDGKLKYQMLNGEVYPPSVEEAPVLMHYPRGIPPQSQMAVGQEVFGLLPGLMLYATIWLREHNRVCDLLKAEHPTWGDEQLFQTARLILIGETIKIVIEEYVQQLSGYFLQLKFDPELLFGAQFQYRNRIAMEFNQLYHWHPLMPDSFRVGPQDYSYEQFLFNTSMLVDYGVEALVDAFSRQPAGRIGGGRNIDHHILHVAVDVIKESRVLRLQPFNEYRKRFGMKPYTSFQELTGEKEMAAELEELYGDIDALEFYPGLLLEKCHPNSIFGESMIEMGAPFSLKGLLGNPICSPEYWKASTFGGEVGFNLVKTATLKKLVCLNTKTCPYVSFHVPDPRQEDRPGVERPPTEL
As to the kind of experiment: Inhibition of ovine COX-1 using arachidonic acid as substrate measured every 60 sec for 10 mins by fluorescence based assay.

The structures appear in SMILES notation. Calls of active or inactive are those of the source. The rule behind the calls is not given here.

For the molecule `N.N.O=C(O)c1cc(-c2ccc(CN(Cc3ccccc3)Cc3ccc(-c4ccc(O)c(C(=O)O)c4)o3)o2)ccc1O`, the inhibition result in series [1] is “Active”. Besides, the fold change (FC) in series [2] worked out at 0.66; in series [3], 0.76; in series [4] it was 0.59; in series [5], 0.41. In addition, the Activity entry in series [6] is reported as “Non-Toxic”. In series [7], the IC50 was 24 µM.
